Results reported in ChEMBL document CHEMBL3085664, “Structure-activity relationship of imidazopyridinium analogues as antagonists of neuropeptide s receptor” (J Med Chem, 2013).

Assays:
[1] = biological target: T1, Neuropeptide S receptor (Homo sapiens) (UniProt Q6W5P4); assay: Antagonist activity at neuropeptide S receptor (unknown origin) expressed in CHO cells assessed as inhibition of NPS-induced ERK activation at 50 uM after 20 mins by HTRF assay relative to control; format: cell-based
T1 sequence (whole entry): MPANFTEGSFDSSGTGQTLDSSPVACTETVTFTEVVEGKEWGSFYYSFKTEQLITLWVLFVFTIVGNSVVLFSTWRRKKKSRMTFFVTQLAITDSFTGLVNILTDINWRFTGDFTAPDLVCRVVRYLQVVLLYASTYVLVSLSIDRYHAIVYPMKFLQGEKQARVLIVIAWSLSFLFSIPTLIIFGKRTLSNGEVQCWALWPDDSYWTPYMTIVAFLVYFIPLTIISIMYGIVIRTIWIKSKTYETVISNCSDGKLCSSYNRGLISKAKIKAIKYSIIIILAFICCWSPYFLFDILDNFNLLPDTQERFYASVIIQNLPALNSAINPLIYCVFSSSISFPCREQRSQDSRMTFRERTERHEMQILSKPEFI

[2] = biological target: T2, Neuropeptide S receptor (Homo sapiens, UniProt Q6W5P4); assay: Antagonist activity at neuropeptide S receptor (unknown origin) expressed in CHO cells assessed as inhibition of NPS-induced calcium mobilization after 10 mins by fluorescence assay; format: functional, cell-based
T2 sequence (Q6W5P4 whole entry): T1 sequence (whole entry)
In short: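 CHO-NPSR cells, 2000/well in 1536-well plates, incubated overnight, then loaded with no-wash calcium dye for 1 h at 37°C. Compound in DMSO was added for 10 min. Baseline fluorescence was recorded 6 s at 1 Hz, then EC80 NPS in stimulation buffer was added and recording continued 4 min at 1 Hz on a kinetic reader. IC50 is the mean with SD of two independent experiments in duplicate.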

[3] = biological target: T2, Neuropeptide S receptor; assay: Antagonist activity at neuropeptide S receptor (unknown origin) expressed in CHO cells assessed as cAMP level after 30 mins by […] assay; format: functional, cell-based
In short: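 CHO cells stably expressing NPSR, 1800 cells/well in 1536-well format, seeded overnight at 37°C in medium without Geneticin. Stimulation buffer (PBS, 0.1% BSA, 0.05% Tween-20, 500µM Ro 20-1724, EC80 NPS) was added for 30 min at 37°C. cAMP was read by HTRF (d2-cAMP/cryptate anti-cAMP in lysis buffer, 30 min). IC50 is the mean with SD of two independent experiments, each run in duplicate.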

[4] = biological target: T2, Neuropeptide S receptor; assay: Antagonist activity at neuropeptide S receptor (unknown origin) assessed as intracellular calcium level by cell based assay; format: functional
In short: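 CHO cells stably expressing NPSR were seeded at 2000 cells/well and incubated overnight at 37 °C, 5% CO2. They were loaded with no-wash calcium dye for 1 h, then preincubated with compound in DMSO for 10 min. Stimulation used NPS at EC80 in PBS/0.1% BSA/0.05% Tween-20 with 500 µM Ro 20-1724. Kinetic fluorescence was read at 1 Hz: 6 s baseline, then 4 min. IC50 is the mean ± SD of two independent experiments, each in duplicate.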

[5] = biological target: T2, Neuropeptide S receptor; assay: Antagonist activity at neuropeptide S receptor (unknown origin) expressed in CHO cells assessed as inhibition of NPS-induced ERK activation after 20 mins by HTRF assay; format: cell-based

SMILES	IC50 ([2]; read-out: IC50) [nM]	IC50 ([3]; read-out: IC50) [nM]	also measured
S=P(c1ccccc1)(c1ccccc1)c1cnc2ccccn12	4030	63000	inhibition [1]: < 50%
Cc1c(P(=S)(c2ccccc2)c2ccccc2)c2ccccc2n1C	2800		inhibition [1]: < 50%; IC50 ([3]; cho): Not Active
Cc1c(P(=S)(c2ccccc2)c2ccccc2)n2ccccc2[n+]1C/C=C/c1ccc(C(F)(F)F)cc1	4.5	400	
Cc1c(P(=S)(c2ccccc2)c2ccccc2)n2ccccc2[n+]1C/C=C/c1cccc(Br)c1	23	670	
Cc1c(P(=S)(c2ccccc2)c2ccccc2)n2ccccc2[n+]1C/C=C/c1cccc(Cl)c1	9.2	220	
O=C1c2ccccc2C(=O)C1(c1ccccc1)N1CCN(Cc2ccccc2)CC1			IC50 [4]: 27 nM
Cc1nc2ccccn2c1C(O)(c1ccccc1)c1ccccc1			IC50 ([2]; cho): Not Active
Cc1c(P(=S)(c2ccccc2)c2ccccc2)n2ccccc2[n+]1C/C=C/c1ccc(F)cc1	3.4	71	
C[n+]1cc(P(=S)(c2ccccc2)c2ccccc2)n2ccccc21	2500	39000	inhibition [1]: < 50%
Cc1ccc(/C=C/C[n+]2c(C)c(P(=S)(c3ccccc3)c3ccccc3)n3ccccc32)cc1	9	330	
COc1cccc(/C=C/C[n+]2c(C)c(P(=S)(c3ccccc3)c3ccccc3)n3ccccc32)c1	3.2	110	
C[n+]1cc(C(O)(c2ccccc2)c2ccccc2)n2ccccc21.O=C([O-])C(F)(F)F			IC50 ([2]; cho): Not Active
c1ccc(P(c2ccccc2)c2cnc3ccccn23)cc1	35000		IC50 ([3]; cho): Not Active
Cc1c(P(=S)(c2ccccc2)c2ccccc2)n2ccccc2[n+]1Cc1ccccc1	32	1300	IC50 [5]: 16 nM
Cc1c(C(O)(c2ccccc2)c2ccccc2)n2ccccc2[n+]1C.O=C([O-])C(F)(F)F			IC50 ([2]; cho): Not Active
O=C(NCc1ccccc1)N1CCN2C(=O)OC(c3ccccc3)(c3ccccc3)C2C1 (stereo unspecified)			IC50 [4]: 26 nM
Cc1c(P(=S)(c2ccccc2)c2ccccc2)n2ccccc2[n+]1C/C=C/c1ccccc1Cl	3.4	94	
Cc1c(P(=S)(c2ccccc2)c2ccccc2)n2ccccc2[n+]1C/C=C/c1ccc(Cl)cc1	2.2	120	
Cn1cc(P(=S)(c2ccccc2)c2ccccc2)c2ccccc21	7300		IC50 ([3]; cho): Not Active
OC(c1ccccc1)(c1ccccc1)c1cnc2ccccn12			IC50 ([2]; cho): Not Active
Cc1c(P(=S)(c2ccccc2)c2ccccc2)n2ccccc2[n+]1CCCCc1ccccc1	< 0.5	940	IC50 [5]: 15 nM
Cc1c(P(=S)(c2ccccc2)c2ccccc2)n2ccccc2[n+]1C/C=C/c1ccc2ccccc2c1	64	1300	
Cc1nc2ccccn2c1P(=O)(c1ccccc1)c1ccccc1	27000		IC50 ([3]; cho): Not Active
Cc1c(P(=S)(c2ccccc2)c2ccccc2)n2ccccc2[n+]1C/C=C/c1ccc(Br)cc1	5.7	170	
Cc1c(P(=S)(c2ccccc2)c2ccccc2)n2ccccc2[n+]1CCCc1ccccc1	< 0.5	110	
Cc1c(P(=S)(c2ccccc2)c2ccccc2)n2ccccc2[n+]1CCc1ccccc1	73	2100	IC50 [5]: 16 nM
Cc1c(P(=S)(c2ccccc2)c2ccccc2)n2ccccc2[n+]1CCCCCc1ccccc1	13	710	IC50 [5]: 6.2 nM
Cc1nc2ccccn2c1P(=S)(c1ccccc1)c1ccccc1	1000	18000	IC50 [5]: 9.1 nM
O=P(c1ccccc1)(c1ccccc1)c1cnc2ccccn12			IC50 ([2]; cho): Not Active
Cc1c(P(=S)(c2ccccc2)c2ccccc2)n2ccccc2[n+]1C/C=C/c1ccc(F)c(Br)c1	45	840	
